What is called MIC80 is the lowest concentration that inhibits either 80% of growth or 80% of the strains tested, depending on the study. In general, MIC50 refers to an inhibitory concentration at the 50% level, which refers to growth in some studies and to a panel of isolates in others. In general, MIC refers to the lowest concentration that inhibits growth of the organism. The low end stands for inhibition by little substance, the high end for a need for much substance.

We go through three compounds from ChEMBL document CHEMBL4354800, “Amphiphilic nebramine-based hybrids Rescue legacy antibiotics from intrinsic resistance in multidrug-resistant Gram-negative bacilli” (Eur J Med Chem, 2019).

What all share (type): functional
Experiment [1] relates to Pseudomonas aeruginosa. The experiment is described as follows: Potentiation of minocycline-induced antibacterial activity against MDR/XDR Pseudomonas aeruginosa isolate PA262-101856 harboring GyrA T83I mutant assessed as fold reduction in minocycline MIC at 7.5 uM incubated for 18 hrs by broth microdilution method. For orientation: Broth dilution looks for growth in wells or tubes with falling amounts of substance.

The test system of experiment [2] is Pseudomonas aeruginosa. The experiment can be described thus: Potentiation of rifampicin-induced antimicrobial activity against MDR/XDR Pseudomonas aeruginosa isolate 101885 harboring GyrA Thr83Ile mutant assessed as rifampicin MIC80 incubated for 18 hrs by broth microdilution method (reference value: 16 microg/ml). The following applies: isolate 101885, 18 h.

For experiment [3], the system named is Pseudomonas aeruginosa. The experiment is described as follows: Potentiation of rifampicin-induced antimicrobial activity against MDR/XDR Pseudomonas aeruginosa isolate PA259-96918 harboring GyrA Thr83Ile mutant assessed as rifampicin MIC80 incubated for 18 hrs by broth microdilution method (reference value: 16 microg/ml). The note with it: isolate PA259-96918, 18 h.

The subject of experiment [4] is Pseudomonas aeruginosa. The experiment is described as follows: Potentiation of rifampicin-induced antimicrobial activity against MDR/XDR Pseudomonas aeruginosa isolate PA264-104354 harboring GyrA Thr83Ile mutant assessed as rifampicin MIC80 incubated for 18 hrs by broth microdilution method (reference value: 16 microg/ml). The following applies: isolate PA264-104354, 18 h.

For experiment [5], the system named is Pseudomonas aeruginosa. The experiment can be described thus: Potentiation of rifampicin-induced antibacterial activity against MDR/XDR Pseudomonas aeruginosa isolate 101243 devoid of GyrA T83I mutant assessed as fold reduction in rifampicin MIC at 7.5 uM incubated for 18 hrs by broth microdilution method. A digest of the protocol: (§1)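 CLSI broth microdilution. Overnight cultures were set to 0.5 McFarland in saline, diluted 1:50 in Mueller-Hinton broth to a final 5 × 10^5 CFU/mL, and incubated 18 h at 37 °C against 2-fold antibiotic dilutions. A fixed adjuvant level was present throughout. MIC = lowest concentration with no visible turbidity, confirmed at 590 nm. Potentiation = fold drop in antibiotic MIC versus antibiotic alone.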

The subject of experiment [6] is Pseudomonas aeruginosa. The experiment is described as follows: Potentiation of moxifloxacin-induced antibacterial activity against MDR/XDR Pseudomonas aeruginosa isolate 101885 harboring GyrA T83I mutant assessed as fold reduction in moxifloxacin MIC at 7.5 uM incubated for 18 hrs by broth microdilution method. The essentials: as §1
Experiment [7] deals with Pseudomonas aeruginosa. The experiment is described as follows: Potentiation of ciprofloxacin-induced antibacterial activity against MDR/XDR Pseudomonas aeruginosa isolate PA259-96918 harboring GyrA T83I mutant assessed as fold reduction in ciprofloxacin MIC at 7.5 uM incubated for 18 hrs by broth microdilution method.
Experiment [8] has as its system Pseudomonas aeruginosa. The experiment can be described thus: Potentiation of rifampicin-induced antimicrobial activity against MDR/XDR Pseudomonas aeruginosa isolate 101243 devoid of GyrA Thr83Ile mutant assessed as rifampicin MIC50 incubated for 18 hrs by broth microdilution method (reference value: 8 microg/ml). The following applies: isolate 101243, 18 h.
The test system of experiment [9] is Acinetobacter baumannii. The experiment can be described thus: Synergistic antibacterial activity against multidrug-resistant Acinetobacter baumannii 110193 assessed as fractional inhibitory concentration index in presence of minocycline incubated for 18 hrs by broth dilution method.
Experiment [10] relates to Pseudomonas aeruginosa. The experiment is described as follows: Potentiation of ciprofloxacin-induced antibacterial activity against MDR/XDR Pseudomonas aeruginosa isolate 100036 harboring GyrA T83I mutant assessed as fold reduction in ciprofloxacin MIC at 7.5 uM incubated for 18 hrs by broth microdilution method.
The test system of experiment [11] is Acinetobacter baumannii. The experiment can be described thus: Antimicrobial activity against multidrug-resistant Acinetobacter baumannii 110193 incubated for 18 hrs by broth dilution method. The note with it: Acinetobacter baumannii, 110193, 18 h. A digest of the protocol:
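Broth microdilution per CLSI: overnight cultures set to 0.5 McFarland in saline, diluted 1:50 in Mueller-Hinton broth to a final 5 × 10^5 CFU/mL, added to 2-fold serial dilutions, incubated 18 h at 37 °C; MIC is the lowest concentration without visible turbidity, confirmed at 590 nm.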

Experiment [12] has as its system Pseudomonas aeruginosa. The experiment is described as follows: Potentiation of rifampicin-induced antimicrobial activity against MDR/XDR Pseudomonas aeruginosa isolate PA260-97103 harboring GyrA Thr83Ile mutant assessed as rifampicin MIC50 incubated for 18 hrs by broth microdilution method (reference value: 8 microg/ml). The following applies: isolate PA260-97103, 18 h.

For experiment [13], the system named is Escherichia coli. The experiment is described as follows: Synergistic antibacterial activity against Escherichia coli 107115 assessed as fractional inhibitory concentration index in presence of rifampicin incubated for 18 hrs by broth dilution method. The essentials:
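Checkerboard titration of the adjuvant against the antibiotic, run under the CLSI microdilution conditions (MHB, 5 × 10^5 CFU/mL, 18 h, 37 °C). Each agent's FIC is its MIC in combination divided by its MIC alone; FICI is the sum of the two FICs. FICI ≤0.5 was read as synergy, >0.5–4.0 as no interaction, and >4.0 as antagonism.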

In a further experiment the test system is Enterobacter cloacae. The experiment can be described thus: Potentiation of minocycline-induced antibacterial activity against Enterobacter cloacae 117029 assessed as fold reduction in minocycline MIC at 4.1 uM incubated for 18 hrs by broth dilution method. The essentials:
(§2)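 Antibiotic MIC determined by CLSI broth microdilution (MHB, 5 × 10^5 CFU/mL, 18 h, 37 °C), once alone and once with a fixed concentration of the adjuvant. Potentiation is the ratio of the antibiotic MIC alone to its MIC in the presence of the adjuvant.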

The subject of another experiment is Klebsiella pneumoniae. The experiment can be described thus: Potentiation of minocycline-induced antibacterial activity against Klebsiella pneumoniae 113250 assessed as fold reduction in minocycline MIC at 4.1 uM incubated for 18 hrs by broth dilution method. The essentials:
as §2

Experiment [14] concerns Escherichia coli. The experiment is described as follows: Potentiation of minocycline-induced antibacterial activity against Escherichia coli 107115 assessed as fold reduction in minocycline MIC at 4.1 uM incubated for 18 hrs by broth dilution method. The essentials:
as §2

In experiment [15] the test system is Pseudomonas aeruginosa. The experiment is described as follows: Antimicrobial activity against XDR Pseudomonas aeruginosa isolate PA264 infected in Galleria mellonella larvae assessed as survival rate at 25 mg/kg co-administered with 25 mg/kg rifampicin at 2 hrs post-inoculation measured after 18 hrs relative to control. The essentials:
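G. mellonella larvae were injected with ~5 CFU of P. aeruginosa PA264 (10 µL of 5 × 10^2 CFU/mL in PBS) and held 2 h at 37 °C. A single 10 µL injection followed: monotherapy or rifampicin + compound (25+25, 50+50 or 75+75 mg/kg), with PBS as control. Larvae kept at 37 °C were scored every 6 h to 24 h; dead = no response to touch. n = 30 (two runs of 15); Kaplan-Meier.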

In experiment [16] the test system is Pseudomonas aeruginosa. The experiment is described as follows: Potentiation of minocycline-induced antibacterial activity against MDR/XDR Pseudomonas aeruginosa isolate 101885 harboring GyrA T83I mutant assessed as fold reduction in minocycline MIC at 9 uM incubated for 18 hrs by broth microdilution method.
Experiment [17] deals with Pseudomonas aeruginosa. The experiment is described as follows: Potentiation of minocycline-induced antibacterial activity against MDR/XDR Pseudomonas aeruginosa isolate 101243 devoid of GyrA T83I mutant assessed as fold reduction in minocycline MIC at 9 uM incubated for 18 hrs by broth microdilution method.
The subject of experiment [18] is Pseudomonas aeruginosa. The experiment is described as follows: Potentiation of minocycline-induced antibacterial activity against MDR/XDR Pseudomonas aeruginosa isolate PA259-96918 harboring GyrA T83I mutant assessed as fold reduction in minocycline MIC at 9 uM incubated for 18 hrs by broth microdilution method.
The subject of experiment [19] is Pseudomonas aeruginosa. The experiment can be described thus: Potentiation of rifampicin-induced antibacterial activity against MDR/XDR Pseudomonas aeruginosa isolate 91433 devoid of GyrA T83I mutant assessed as fold reduction in rifampicin MIC at 9 uM incubated for 18 hrs by broth microdilution method. The essentials:
as §1

For the compound `COc1c(N2C[C@@H]3CCCN(CCCCCCCCCCCCO[C@@H]4[C@@H](O)[C@H](N)C[C@H](N)[C@H]4O[C@H]4O[C@H](CN)[C@@H](O)C[C@H]4N)[C@@H]3C2)c(F)cc2c(=O)c(C(=O)O)cn(C3CC3)c12.Cl.Cl.Cl.Cl.Cl`, the “fold change (FC)” value in the experiment on Pseudomonas aeruginosa [1] is given as 32; with Pseudomonas aeruginosa [5], 32; in the experiment on Pseudomonas aeruginosa [6] it was 4; in the experiment on Pseudomonas aeruginosa [7], 4; in the experiment on Pseudomonas aeruginosa [10] it was 2. Further, the MIC80 with Pseudomonas aeruginosa [2], in the experiment with Pseudomonas aeruginosa [3] and in the experiment with Pseudomonas aeruginosa [4] was 0.13 µg/mL each time. Moreover, the MIC50 in the experiment with Pseudomonas aeruginosa [8] and in the experiment on Pseudomonas aeruginosa [12] was 0.06 µg/mL in each case. Besides, in the experiment on Acinetobacter baumannii [9], the “fractional inhibitory concentration index (FICI)” value is on record as over 1. The compound further displayed an MIC against Acinetobacter baumannii [11] of over 256 µg/mL.
`Cl.Cl.Cl.Cl.Cl.NC[C@H]1O[C@H](O[C@H]2[C@H](OCCCCCCCCCCCCN3CCN(c4cc5c(cc4F)c(=O)c(C(=O)O)cn5C4CC4)CC3)[C@@H](O)[C@H](N)C[C@@H]2N)[C@H](N)C[C@@H]1O`: the “fractional inhibitory concentration index (FICI)” value with Escherichia coli [13] was 0.015 - 0.02. Moreover, the “fold change (FC)” value with Enterobacter cloacae is 16; in the experiment with Klebsiella pneumoniae it was 2; in the experiment with Escherichia coli [14], 16. Also, the survival at 25 mg/kg in the experiment on Pseudomonas aeruginosa [15] worked out at 33%.
Take `Cl.Cl.Cl.Cl.Cl.Cl.NC[C@H]1O[C@H](O[C@H]2[C@H](OCCCCCCCCCCN3CCN(Cc4cccc5ccccc45)CC3)[C@@H](O)[C@H](N)C[C@@H]2N)[C@H](N)C[C@@H]1O`: the “fold change (FC)” value in the experiment with Pseudomonas aeruginosa [16] is 64; with Pseudomonas aeruginosa [17], 8; in the experiment on Pseudomonas aeruginosa [18] it was 64; in the experiment on Pseudomonas aeruginosa [19], 4.
